The results in this text go back to ChEMBL document CHEMBL4014264, “Benzoyltyramine Alkaloids Atalantums A-G from the Peels of Atalantia monophylla and Their Cytotoxicity against Cholangiocarcinoma Cell Lines” (J Nat Prod, 2017).

Experiment [1] in a line: Cytotoxicity against human KKU-M214 cells assessed as reduction in cell viability after 72 hrs by SRB assay. It counts as functional, cell-based. The note with it: KKU-M214, 72 h. In outline:
(§1)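 Cholangiocarcinoma cells seeded at (1−2) × 10^4 cells/well, grown 24 h at 37 °C, then dosed in triplicate to final 0.025−20 μg/well, with 0.1% DMSO solvent control. Starting plates read after 1 h, treated plates after 72 h, by SRB. Viability % = (OD treated day 3 − OD start)/(OD control day 3 − OD start) × 100. IC50 taken from dose–response curves.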

Experiment [2] in a line: Cytotoxicity against human KKU-M213 cells assessed as reduction in cell viability after 72 hrs by SRB assay. It counts as functional, cell-based. The note with it: KKU-M213, 72 h. In outline:
as §1
In general terms: The SRB assay estimates cell density from bound dye.

Experiment [3] is described as follows: Cytotoxicity against human KKU-M156 cells assessed as reduction in cell viability after 72 hrs by SRB assay. The format is functional, cell-based. The note with it: KKU-M156, 72 h. In short, it runs like this: as §1
A short description of experiment [4]: Potency index, ratio of ellipticine IC50 to compound IC50 for human KKU-M156 cells. It counts as functional.

For `CCCCCCCCCCCCCCCC(=O)OC(CC(O)/C(C)=C/COc1ccc(CCNC(=O)c2ccccc2)cc1)C(C)(C)O` (racemic), the half-maximal inhibitory concentration (IC50) – broadly, the point on the concentration scale where inhibition reaches its midpoint – in experiment [1] stood at 8.44 µM; in experiment [2], 23.5 µM; in experiment [3], 1.97 µM. Besides, in experiment [4], the “Ratio IC50” value is listed as 4.7.

As for `CC(=O)OC(CC1OC1(C)C)/C(C)=C/COc1ccc(CCNC(=O)c2ccccc2)cc1` (stereo unspecified), the values for the concentration for half-maximal inhibition (IC50) in experiment [1], in experiment [2] and in experiment [3] were 31.5 µM, 11.1 µM and 29.1 µM, respectively.

In the case of `Cc1c2ccncc2c(C)c2c1[nH]c1ccccc12` [ELLIPTECINE], the IC50 in experiment [2] worked out at 6.58 µM.

Turning to `CCCCCCCCCCCCCCCCCC(=O)OC(CC(OC(C)=O)C(C)(C)O)/C(C)=C/COc1ccc(CCNC(=O)c2ccccc2)cc1` (racemic), the concentration for half-maximal inhibition (IC50) in experiment [1] stood at 12.4 µM; in experiment [2], 29.1 µM; in experiment [3], 24 µM.

Regarding `C/C(=C\COc1ccc(CCNC(=O)c2ccccc2)cc1)C(O)CC(O)C(C)(C)O` (stereo unspecified), the IC50 in experiment [1] turned out to be 11.1 µM; in experiment [2], 25.8 µM; in experiment [3], 26.8 µM.

On to `C/C(=C\COc1ccc(CCNC(=O)c2ccccc2)cc1)C1CC(O)C(C)(C)O1` (racemic), for which the 50% inhibitory concentration (IC50) stood at 7.37 µM in experiment [1], 12.2 µM in experiment [2] and 21.5 µM in experiment [3].

Consider `CCCCCCCCCCCCCCCC(=O)OC(CC(O)C(C)(C)O)/C(C)=C/COc1ccc(CCNC(=O)c2ccccc2)cc1` (racemic), for which the 50% inhibitory concentration (IC50) in experiment [1] came to 27.4 µM; in experiment [2] it was 5.63 µM; in experiment [3], 2.8 µM.

`CC(=O)OC(CC(O)C(C)(C)O)/C(C)=C/COc1ccc(CCNC(=O)c2ccccc2)cc1` (stereo unspecified): the IC50 in experiment [1] amounted to 44.5 µM; in experiment [2], 28.8 µM; in experiment [3], 49.7 µM.

Regarding `O=c1[nH]cc(F)c(=O)[nH]1` [FLUOROURACIL], the IC50 in experiment [1] was found to be 3.76 µM.

Consider `CCCCCCCCCCCCCC(=O)OC(CC(OC(C)=O)C(C)(C)O)/C(C)=C/COc1ccc(CCNC(=O)c2ccccc2)cc1` (racemic), for which the half-maximal inhibitory concentration (IC50) in experiment [1] stood at 24 µM; in experiment [2] it was 2.36 µM; in experiment [3] it was 24.5 µM.

Consider `CCCCCCCCCCCCCCCC(=O)OC(CC(OC(C)=O)C(C)(C)O)/C(C)=C/COc1ccc(CCNC(=O)c2ccccc2)cc1` (racemic), for which the half-maximal inhibitory concentration (IC50) came to 3.06 µM in experiment [1], 34.8 µM in experiment [2] and 22 µM in experiment [3].

With `CCCCCCCCCCCCCCCC(=O)OC(CC1OC1(C)C)/C(C)=C/COc1ccc(CCNC(=O)c2ccccc2)cc1` (stereo unspecified), the half-maximal inhibitory concentration (IC50) in experiment [1] was found to be 14.9 µM; in experiment [2], 2.71 µM; in experiment [3], 21 µM.

For the molecule `CCCCCCCCCCCCCCCC(=O)OC(C)(C)C(O)CC(O)/C(C)=C/COc1ccc(CCNC(=O)c2ccccc2)cc1` (racemic), the IC50 in experiment [1] was found to be 20.5 µM; in experiment [2], 16.1 µM; in experiment [3], 31.5 µM.
